Source: PubChem (several laboratories)
Sampled rows, rich in hits. Any-hit rate of the full collection: about 2.9%.
Calb FLC: C. albicans growth inhibition with fluconazole, primary screen, CaCi-2 strain, Alamar Blue fluorescence. C. albicans CaCi-2 (fluconazole-resistant clinical isolate) + fluconazole, 48 h. growth inhibition, % (concentration not given with the values). actives 0.57% (n = 300,000);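 active = growth inhibition above about 58% in most replicates, limit read from the data, passing the limit was not always enough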;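 also: all wells also contain fluconazole at 8 µg/ml as a sub-toxic cotreatment; 0% = median of DMSO wells and 100% = median of geldanamycin control wells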
Efflux pump mplx: inhibitors of Candida efflux pumps in yeast, primary screen, S. cerevisiae, Nile Red, multiplex | S. cerevisiae Candida pump triplex | inhibition, % at 10 µM | actives 0.44% (n = 330,000) | AID 485275, 2010;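 active = plate passing quality check with inhibition over a set limit, or well fluorescence over plate mean plus 4 SD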;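 also: Nile Red retained in pooled yeast measured as flow cytometry median fluorescence; 0% = buffer negative control and 100% = Enniatin B positive control; higher means more Nile Red kept so more efflux inhibition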
TAG inh: inhibitors of triacylglycerol accumulation, primary screen, cell-based, uHTS, fluorescence, H9c2; H9c2 cells, Nile Red lipid (TAG) fluorescence; cells loaded with 200 µM oleic acid; inhibition, % at 12.5 µM; actives 0.66% (n = 230,000);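 active = pattern-corrected inhibition of lipid staining of at least 50% with the nuclear-stain viability signal not falling by more than 50%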;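 also: 0% = DMSO wells and 100% = triacsin C control wells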
MC4R antag cAMP: MC4R antagonists of cAMP signaling, primary screen, cell-based, TR-FRET, antagonist arm of biased-ligand search | Melanocortin receptor 4 (Homo sapiens), P32245 | MC4R-expressing cells, MTII-stimulated cAMP, LANCE TR-FRET | inhibition, % at 6.5 µM | actives 0.48% (n = 360,000);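 active = inhibition above its plate's cutoff, the mean of tested wells on that plate plus 3 SD, cut at about 29% in these data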;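 also: 0% = Melanotan II alone and 100% = Melanotan II plus saturating MCL0020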
Target sequence (P32245 whole entry, looked up): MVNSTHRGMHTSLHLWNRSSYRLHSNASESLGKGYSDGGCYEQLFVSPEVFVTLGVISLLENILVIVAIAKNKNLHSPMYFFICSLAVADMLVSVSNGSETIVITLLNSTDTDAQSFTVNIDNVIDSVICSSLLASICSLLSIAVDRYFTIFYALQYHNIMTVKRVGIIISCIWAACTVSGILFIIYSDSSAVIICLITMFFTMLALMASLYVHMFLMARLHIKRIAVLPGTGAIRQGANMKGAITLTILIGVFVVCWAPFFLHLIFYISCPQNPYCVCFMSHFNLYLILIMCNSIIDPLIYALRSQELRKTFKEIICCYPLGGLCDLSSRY
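Material – human MC4R-expressing U2OS cells · Repeats – no replicates · Detection – TR-FRET with Eu-cAMP and labeled anti-cAMP, 671 nm · Times – compound 30 min, challenge 1 h, detection 1 h · Compound – single nominal compound dose of 6.5 µM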
MC4R ag barr: MC4R agonists recruiting beta-arrestin, primary screen, cell-based, luminescence, agonist arm of biased-ligand search; Melanocortin receptor 4 (Homo sapiens), P32245; U2OS MC4R beta-arrestin complementation; percent of melanotan II response, DMSO zero; activation, % at 8.9 µM; actives 0.98% (n = 360,000); AID 540308, 2011;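 active = activation above a per-plate cutoff, the mean activation of sample wells on that plate plus 3 SD, cut at about 8% in these data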
GalR3 antag: GalR3 antagonists in HEK293 cells, primary screen, cell-based, fluorescence readout; HEK293 GalR3-CNG cAMP membrane potential fluorescence; galR3 body fused to GalR1 C-terminus; inhibition, % at 3 µM; actives 0.44% (n = 360,000); AID 651719, 2012;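 active = inhibition above the screen-wide average plus 3 SD, cut at about 13% in these data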;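 also: forskolin and galanin both at EC90 stimulate the cells; cAMP rise reported by CNG channel membrane potential dye signal; 0% = forskolin plus galanin with DMSO and 100% = forskolin alone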
Target sequence (O60755 1-299 limits assumed): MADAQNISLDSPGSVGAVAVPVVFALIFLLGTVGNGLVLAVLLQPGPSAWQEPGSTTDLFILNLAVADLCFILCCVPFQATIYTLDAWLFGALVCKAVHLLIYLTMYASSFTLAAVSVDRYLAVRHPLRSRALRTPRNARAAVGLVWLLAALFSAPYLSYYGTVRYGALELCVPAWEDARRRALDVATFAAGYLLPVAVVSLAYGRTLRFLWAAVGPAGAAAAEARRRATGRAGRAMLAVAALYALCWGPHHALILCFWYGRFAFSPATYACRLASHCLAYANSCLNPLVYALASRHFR
* = called active by the depositor; / = no result shown.

SMILES	Calb FLC	Efflux pump mplx	TAG inh	MC4R antag cAMP	MC4R ag barr	GalR3 antag
CCc1cc2c(nc1CC)CCCN2CCOC	/	/	/	/	/	1.7
Cc1ccc(C(=O)Oc2coc(CSc3nnc(NC(=O)c4cccs4)s3)cc2=O)cc1	2.3	-0.1	/	7.5	9.2*	-1.2
CCOc1cc(/C=C2/C(=N)N3C=CSC3=NC2=O)ccc1OCCCOc1ccccc1C	-1.2	-0.1	/	3.3	9.4*	-8.6
O=C(C=P(c1ccccc1)(c1ccccc1)c1ccccc1)c1ccccc1-c1ccccc1C(=O)C=P(c1ccccc1)(c1ccccc1)c1ccccc1	/	/	0.8	-1.1	-4.4	33.4*
O=C(c1[nH]c(C(F)(F)F)nc1-c1ccccc1)N1CCN(c2ncc(C(F)(F)F)cc2Cl)CC1	/	/	/	/	/	-6.8
COc1ccccc1Oc1ccc(S(=O)(=O)N2CCOCC2)cc1S(=O)(=O)N1CCOCC1	3.7	0.0	/	1.2	-1.5	-0.5
Cc1c(Cl)cccc1NC(=O)c1cc(-c2ccccc2O)n[nH]1	-0.9	0.0	-8.3	-5.0	9.3*	-6.1
Clc1ccc(CNCc2cccs2)cc1Cl	-4.4	0.3	/	-0.9	-0.5	-1.5
CN(Cc1ccccc1)C(=O)c1ccc(Cc2cn(C)c3ccccc23)nc1	/	/	-24.6	3.9	0.8	-5.4
O=C(Nc1ccc(F)c(F)c1)c1cnc(-c2ccccc2)nc1-c1ccccc1	7.3	0.0	/	-1.2	8.7*	-5.1
Cc1ccc(-c2cc(C(F)(F)F)nn2-c2ccc(S(N)(=O)=O)cc2)cc1	37.2	0.0	2.8	5.4	8.5*	-1.3
Cc1ccc(S(=O)(=O)N2C[C@H]3C(=O)C[C@@H](c4ccccc4)N(S(=O)(=O)c4ccc(Br)cc4)[C@H]3C[C@H]2c2ccccc2)cc1	/	/	/	/	/	-3.9
COC(=O)[C@@]12C[C@@H](CC(=O)NCC3CCCCC3)C(=O)N(CCc3ccc(OC)c(OC)c3)C1=CCC(C)(C)C2	/	/	/	/	/	-7.8
O=C(c1ccc([N+](=O)[O-])s1)N1CCN(c2ccccn2)CC1	0.2	-0.1	/	-9.8	-1.4	-8.2
CC(C)c1nnc(NC(=O)c2nc(S(=O)(=O)Cc3ccccc3F)ncc2Cl)s1	1.5	-0.1	/	/	/	-2.6
Cc1ccc(Cl)c(OCC(=O)Nc2ccc3c(c2)OCCO3)c1	-20.0	0.1	/	11.2	9.0*	-8.7
O=C(CSc1ccccn1)c1ccc(F)cc1	31.4	0.0	/	2.7	-2.6	0.8
CN1CCN(CCCNc2nc3ccccc3c3nc(-c4ccccc4)nn23)CC1	/	/	17.6	4.0	-2.0	-5.6
Cc1ccc2nc3c(cc(S(=O)(=O)c4ccccc4)c(=N)n3Cc3ccco3)c(=O)n2c1	2.8	0.0	-5.2	4.2	-0.4	4.1
C[C@H]1COc2cccc(N(C)CCO)c2S(=O)(=O)N1	/	/	/	/	/	-1.9
O=C(N/N=C/c1cc(Br)cc(Cl)c1O)c1ccc2c(c1)OCO2	93.9*	-0.2	45.8	1.4	-3.2	-3.2
COc1ccc(C(=O)COC(=O)c2nc3nccc(C)n3n2)cc1F	/	0.0	3.1	9.8	0.1	-5.3
Cc1ccc(C)c(NC(=S)NNC(=O)c2csc(C(C)C)c2)c1	92.4*	0.0	/	1.1	-1.6	-6.8
c1ccc(N=Nc2ccc3cccccc2-3)cc1	4.7	0.1	96.3*	20.9	2.1	1.9
Cc1ccc(C)c(N2CCN(C(=O)COc3cc(=O)n(C)c4ccccc34)CC2)c1	20.1	0.1	-38.5	-12.6	0.2	-1.3
SMILES	Calb FLC	Efflux pump mplx	TAG inh	MC4R antag cAMP	MC4R ag barr	GalR3 antag
O=C(N/N=C/c1cc(Cl)cc(Cl)c1O)c1ccncc1	2.1	-0.1	65.4*	12.9	-1.1	10.0
O=C(O)C1CCC(Cn2c(SCc3cc(=O)n4cc(Br)ccc4n3)nc3ccsc3c2=O)CC1 (configuration not stated)	41.1	0.1	-10.0	-52.5	-2.4	7.7
CCOC(=O)C1=CC[C@@H](c2cccc(Br)c2)N(S(=O)(=O)c2ccc(F)cc2)[C@H]1c1cccc(Cl)c1	/	/	/	/	/	0.5
Cc1ccc(NC(=S)N/N=C/c2c(C)nn(-c3ccccc3)c2N2CCCC2)cc1	16.6	-0.2	/	12.2	8.6*	-2.0
Cc1ccccc1OCc1nc(-c2ccc(NC(=O)c3ccc4c(c3)OCO4)cc2)no1	-17.8	0.1	33.9	1.4	22.2*	-1.7
CCOC(=O)[C@@H](NC(=O)/C=C/[C@H]1O[C@@H](n2cc(C)c(=O)[nH]c2=O)C[C@@H]1O)C(C)C	/	/	/	/	/	-6.2
COc1cc(C(=O)Nc2nc3ccc(S(C)(=O)=O)cc3s2)cc(OC)c1C	11.7	0.1	12.5	6.5	19.4*	-7.1
O=[N+]([O-])c1ccccc1C=NN1CCCCCC1	/	/	-16.7	-2.7	-4.2	-5.0
COc1ccc(OC)c(/C=C/C(=O)Nc2ccc(OC)nc2)c1	112.8*	0.0	-0.5	2.4	-0.6	-8.9
O=C(Nc1ccccc1-c1ccccc1)C(c1ccccc1)c1ccccc1	10.8	0.1	/	0.7	9.4*	-7.2
Cc1c(COC(=O)NC(C)C)c(COC(=O)NC(C)C)c2n1CS(=O)(=O)C2	/	/	/	/	/	-6.8
CC1=CC(C)(C)Nc2ccc(OC(=O)CCN3C(=O)c4ccccc4C3=O)cc21	42.9	0.1	54.0*	1.3	-1.5	-2.4
O=C(CN1C(=O)COc2ccccc21)NCCCN1CCc2ccccc2C1	101.2*	-0.1	/	-1.8	-0.8	-3.2
COc1ccc(CCn2c(C)cc(C(=O)CSc3nnnn3-c3ccccc3)c2C)cc1	-17.4	0.0	/	-18.9	8.7*	-3.4
O=[N+]([O-])c1ccc(Cl)cc1Sc1nc2ccccc2o1	53.2	-0.1	/	1.1	-0.4	1.8
COc1ccc(/C=C/C(=O)c2cc(F)ccc2OC(=O)c2ccc(OC)c(OC)c2)cc1OC	25.8	-0.1	17.3	11.6	-1.4	-9.7
COc1cccc(-n2nnnc2S(C)(=O)=O)c1	104.7*	0.2	/	43.1*	-2.6	/
CCOC(=O)C1=CCN(S(=O)(=O)c2cccc(Cl)c2)C1c1ccc(Cl)c(Cl)c1 (configuration not stated)	/	/	/	/	/	-3.3
COc1ccc2nc(NC(=O)C3CCCN(S(=O)(=O)c4cccc5nonc45)C3)sc2c1 (configuration not stated)	9.7	0.1	17.9	13.3	0.2	-2.4
